Reference: ChEMBL document CHEMBL1926569, “Novel (E)-1-(4-methyl-2-(alkylamino)thiazol-5-yl)-3-arylprop-2-en-1-ones as potent antimicrobial agents” (2011)

How the values were obtained:
Candida albicans [1] = assay: Ratio of ketoconazole to compound for Candida albicans isolated from human; assay type: functional
Candida albicans [2] = assay: Antifungal activity against Candida albicans isolated from human after 72 hrs by serial dilution technique; assay type: functional
Procedure, shortened: (§1)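 Modified microdilution in 96-well plates. Fungi were kept on malt agar at 4 °C. Spores were washed off in sterile 0.85% saline with 0.1% Tween 80. Compounds were dissolved at 1 mg/ml in 5% DMSO with 0.1% Tween 80 and added to malt broth with inoculum. Plates were shaken at 160 rpm for 72 h at 28 °C. Duplicate, repeated three times.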

Listeria monocytogenes [3] = assay: Antibacterial activity against Listeria monocytogenes NCTC 7973 incubated for 24 hrs followed by serial sub-cultivation for 24 hrs by microdilution; assay type: functional; conditions: NCTC 7973, 24 h
Procedure, shortened: (§2)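 MBC: after the 24 h LB broth microdilution (1.0 × 10⁴ CFU per well, 160 rpm), wells were serially sub-cultured into fresh broth plates and incubated a further 24 h. MBC is the lowest concentration with no visible growth, taken as 99.5% killing of the original inoculum. Duplicate, repeated three times.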

Aspergillus ochraceus [4] = assay: Ratio of ketoconazole to compound for Aspergillus ochraceus ATCC 12066; assay type: functional
Aspergillus niger [5] = assay: Ratio of bifonazole to compound for Aspergillus niger ATCC 6275; assay type: functional
Trichoderma viride [6] = assay: Antifungal activity against Trichoderma viride IAM 5061 after 72 hrs by serial dilution technique; assay type: functional; conditions: IAM 5061, 72 h; procedure, shortened: as §1
Pseudomonas aeruginosa [7] = assay: Antibacterial activity against Pseudomonas aeruginosa ATCC 27853 after 24 hrs by microdilution method; assay type: functional; conditions: ATCC 27853, 24 h
Procedure, shortened: (§3)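 Broth microdilution in 96-well plates. Bacterial suspensions were adjusted in sterile saline to 1.0 × 10⁵ CFU/ml, prepared daily and kept at 4 °C. Compound was added to LB broth with 1.0 × 10⁴ CFU per well and shaken at 160 rpm for 24 h at […] (so in the source). MIC is the lowest concentration with no visible growth under a binocular microscope. OD655 was also read. Duplicate, repeated three times.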

Candida albicans [8] = assay: Antifungal activity against Candida albicans isolated from human incubated for 72 hrs followed by serial sub-cultivation for 72 hrs by serial dilution technique; assay type: functional
Procedure, shortened: (§4)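 MFC: material from 72 h malt broth microdilution wells was serially sub-cultured into fresh broth plates and incubated a further 72 h at 28 °C. Fungicidal concentration is taken from growth after sub-culture. Duplicate, repeated three times.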

Trichoderma viride [9] = assay: Ratio of bifonazole to compound for Trichoderma viride IAM 5061; assay type: functional
Aspergillus flavus [10] = assay: Antifungal activity against Aspergillus flavus ATCC 9643 after 72 hrs by serial dilution technique; assay type: functional; conditions: ATCC 9643, 72 h; procedure, shortened: as §1
Aspergillus ochraceus [11] = assay: Antifungal activity against Aspergillus ochraceus ATCC 12066 incubated for 72 hrs followed by serial sub-cultivation for 72 hrs by serial dilution technique; assay type: functional; conditions: ATCC 12066, 72 h; procedure, shortened: as §4
Aspergillus ochraceus [12] = assay: Antifungal activity against Aspergillus ochraceus ATCC 12066 after 72 hrs by serial dilution technique; assay type: functional; conditions: ATCC 12066, 72 h; procedure, shortened: as §1
Talaromyces funiculosus [13] = assay: Antifungal activity against Penicillium funiculosum ATCC 36839 after 72 hrs by serial dilution technique; assay type: functional; conditions: ATCC 36839, 72 h; procedure, shortened: as §1
Pseudomonas aeruginosa [14] = assay: Ratio of ampicillin MIC to compound MIC for Pseudomonas aeruginosa ATCC 27853; assay type: functional
Micrococcus flavus [15] = assay: Antibacterial activity against Micrococcus flavus ATCC 10240 after 24 hrs by microdilution method; assay type: functional; conditions: ATCC 10240, 24 h; procedure, shortened: as §3
Bacillus cereus [16] = assay: Antibacterial activity against clinical isolate of Bacillus cereus incubated for 24 hrs followed by serial sub-cultivation for 24 hrs by microdilution; assay type: functional; procedure, shortened: as §2
Staphylococcus aureus [17] = assay: Antibacterial activity against Staphylococcus aureus ATCC 6538 after 24 hrs by microdilution method; assay type: functional; conditions: ATCC 6538, 24 h; procedure, shortened: as §3
Micrococcus flavus [18] = assay: Antibacterial activity against Micrococcus flavus ATCC 10240 incubated for 24 hrs followed by serial sub-cultivation for 24 hrs by microdilution; assay type: functional; conditions: ATCC 10240, 24 h; procedure, shortened: as §2
Aspergillus ochraceus [19] = assay: Antifungal activity against Aspergillus ochraceus after 72 hrs by serial dilution technique
Enterococcus faecalis [20] = assay: Antibacterial activity against Enterococcus faecalis isolated from human incubated for 24 hrs followed by serial sub-cultivation for 24 hrs by microdilution; assay type: functional; procedure, shortened: as §2
Aspergillus flavus [21] = assay: Antifungal activity against Aspergillus flavus ATCC 9643 incubated for 72 hrs followed by serial sub-cultivation for 72 hrs by serial dilution technique; assay type: functional; conditions: ATCC 9643, 72 h; procedure, shortened: as §4
Staphylococcus aureus [22] = assay: Antibacterial activity against Staphylococcus aureus ATCC 6538 incubated for 24 hrs followed by serial sub-cultivation for 24 hrs by microdilution method; assay type: functional; conditions: ATCC 6538, 24 h; procedure, shortened: as §2
Aspergillus ochraceus [23] = assay: Ratio of bifonazole to compound for Aspergillus ochraceus ATCC 12066; assay type: functional
Listeria monocytogenes [24] = assay: Antibacterial activity against Listeria monocytogenes NCTC 7973 after 24 hrs by microdilution method; assay type: functional; conditions: NCTC 7973, 24 h; procedure, shortened: as §3
Penicillium ochrochloron [25] = assay: Antifungal activity against Penicillium ochrochloron ATCC 9112 after 72 hrs by serial dilution technique; assay type: functional; conditions: ATCC 9112, 72 h; procedure, shortened: as §1
Pseudomonas aeruginosa [26] = assay: Antibacterial activity against Pseudomonas aeruginosa ATCC 27853 incubated for 24 hrs followed by serial sub-cultivation for 24 hrs by microdilution; assay type: functional; conditions: ATCC 27853, 24 h; procedure, shortened: as §2
Talaromyces funiculosus [27] = assay: Antifungal activity against Penicillium funiculosum ATCC 36839 incubated for 72 hrs followed by serial sub-cultivation for 72 hrs by serial dilution technique; assay type: functional; conditions: ATCC 36839, 72 h; procedure, shortened: as §4
Escherichia coli [28] = assay: Antibacterial activity against Escherichia coli ATCC 35210 after 24 hrs by microdilution method; assay type: functional; conditions: ATCC 35210, 24 h; procedure, shortened: as §3
Aspergillus niger [29] = assay: Antifungal activity against Aspergillus niger ATCC 6275 after 72 hrs by serial dilution technique; assay type: functional; conditions: ATCC 6275, 72 h; procedure, shortened: as §1
Penicillium ochrochloron [30] = assay: Ratio of bifonazole to compound for Penicillium ochrochloron ATCC 9112; assay type: functional
Enterococcus faecalis [31] = assay: Antibacterial activity against Enterococcus faecalis isolated from human after 24 hrs by microdilution method; assay type: functional; procedure, shortened: as §3
Aspergillus niger [32] = assay: Antifungal activity against Aspergillus niger ATCC 6275 incubated for 72 hrs followed by serial sub-cultivation for 72 hrs by serial dilution technique; assay type: functional; conditions: ATCC 6275, 72 h; procedure, shortened: as §4
Bacillus cereus [33] = assay: Antibacterial activity against clinical isolate of Bacillus cereus after 24 hrs by microdilution method; assay type: functional; procedure, shortened: as §3
Aspergillus fumigatus [34] = assay: Ratio of ketoconazole to compound for Aspergillus fumigatus isolated from human; assay type: functional
Penicillium ochrochloron [35] = assay: Antifungal activity against Penicillium ochrochloron ATCC 9112 incubated for 72 hrs followed by serial sub-cultivation for 72 hrs by serial dilution technique; assay type: functional; conditions: ATCC 9112, 72 h; procedure, shortened: as §4
Aspergillus fumigatus [36] = assay: Antifungal activity against Aspergillus fumigatus isolated from human incubated for 72 hrs followed by serial sub-cultivation for 72 hrs by serial dilution technique; assay type: functional; procedure, shortened: as §4
Salmonella typhimurium [37] = assay: Antibacterial activity against Salmonella Typhimurium ATCC 13311 after 24 hrs by microdilution method; assay type: functional, Salmonella enterica subsp. enterica serovar Typhimurium; conditions: Salmonella enterica, ATCC 13311, 24 h; procedure, shortened: as §3
Penicillium ochrochloron [38] = assay: Ratio of ketoconazole to compound for Penicillium ochrochloron ATCC 9112; assay type: functional
Escherichia coli [39] = assay: Antibacterial activity against Escherichia coli ATCC 35210 incubated for 24 hrs followed by serial sub-cultivation for 24 hrs by microdilution; assay type: functional; conditions: ATCC 35210, 24 h; procedure, shortened: as §2
Candida albicans [40] = assay: Ratio of bifonazole to compound for Candida albicans isolated from human; assay type: functional
Salmonella typhimurium [41] = assay: Antibacterial activity against Salmonella Typhimurium ATCC 13311 incubated for 24 hrs followed by serial sub-cultivation for 24 hrs by microdilution; assay type: functional, Salmonella enterica subsp. enterica serovar Typhimurium; conditions: Salmonella enterica, ATCC 13311, 24 h; procedure, shortened: as §2
Talaromyces funiculosus [42] = assay: Ratio of bifonazole to compound for Penicillium funiculosum ATCC 36839; assay type: functional
Trichoderma viride [43] = assay: Antifungal activity against Trichoderma viride IAM 5061 incubated for 72 hrs followed by serial sub-cultivation for 72 hrs by serial dilution technique; assay type: functional; conditions: IAM 5061, 72 h; procedure, shortened: as §4

CCNc1nc(C)c(C(=O)/C=C/c2cccc(Cl)c2)s1
65.3 µM: MIC (Pseudomonas aeruginosa [7]) | MFC (Candida albicans [8]) | MIC (Aspergillus flavus [10]) | MIC (Aspergillus ochraceus [12]) | MBC (Bacillus cereus [16]) | MBC (Enterococcus faecalis [20]) | MIC (Penicillium ochrochloron [25]) | MFC (Talaromyces funiculosus [27]) | MIC (Aspergillus niger [29]) | MFC (Aspergillus fumigatus [36]) | MBC (Escherichia coli [39]) | MBC (Salmonella typhimurium [41]) | MFC (Trichoderma viride [43])
49.1 µM: MIC (Escherichia coli [28]) | MIC (Enterococcus faecalis [31]) | MIC (Bacillus cereus [33]) | MIC (Salmonella typhimurium [37])
114 µM: MBC (Listeria monocytogenes [3])
32.7 µM: MIC (Candida albicans [2]) | MIC (Trichoderma viride [6]) | MIC (Talaromyces funiculosus [13]) | MIC (Micrococcus flavus [15]) | MIC (Aspergillus ochraceus [19])
81.7 µM: MFC (Aspergillus ochraceus [11]) | MBC (Micrococcus flavus [18]) | MFC (Aspergillus flavus [21]) | MBC (Pseudomonas aeruginosa [26]) | MFC (Aspergillus niger [32]) | MFC (Penicillium ochrochloron [35])
10: Ratio (Candida albicans [1]) | Ratio (Aspergillus ochraceus [4]) | Ratio (Aspergillus niger [5]) | Ratio (Trichoderma viride [9]) | Ratio (Pseudomonas aeruginosa [14]) | Ratio (Aspergillus ochraceus [23]) | Ratio (Penicillium ochrochloron [30]) | Ratio (Aspergillus fumigatus [34]) | Ratio (Penicillium ochrochloron [38]) | Ratio (Candida albicans [40]) | Ratio (Talaromyces funiculosus [42])
98 µM: MIC (Staphylococcus aureus [17]) | MBC (Staphylococcus aureus [22]) | MIC (Listeria monocytogenes [24])
